Test results: ChEMBL document CHEMBL2069278, “Novel substituted benzothiophene and thienothiophene carboxanilides and quinolones: synthesis, photochemical synthesis, DNA-binding properties, antitumor evaluation and 3D-derived QSAR analysis” (J Med Chem, 2012)
Active and inactive are the calls of the source. No cut-off for these calls is given here.

Experiments:
MOLT-4 = test: Cytotoxicity against human MOLT4 cells after 72 hrs by MTT assay; assay type: functional, cell-based; conditions: MOLT-4, 72 h
Summary of the method: (§1)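 Cells seeded on day 0 at 1 × 10^4 to 3 × 10^4 cells/mL (adherent lines in DMEM, MOLT-4 in suspension in RPMI, 10% FBS, 37 °C, 5% CO2); 10-fold dilutions 10−8–10−4 M for 72 h; MTT, OD 570 nm; percentage growth versus time-zero and control; IC50 by linear regression; quadruplicate, at least two experiments.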

HCT-116 = test: Cytotoxicity against human HCT116 cells after 72 hrs by MTT assay; assay type: functional, cell-based; conditions: HCT-116, 72 h; summary of the method: as §1
SW-620 = test: Cytotoxicity against human SW620 cells after 72 hrs by MTT assay; assay type: functional, cell-based; conditions: SW-620, 72 h; summary of the method: as §1
MCF7 = test: Cytotoxicity against human MCF7 cells after 72 hrs by MTT assay; assay type: functional, cell-based; conditions: MCF7, 72 h; summary of the method: as §1
NCI-H460 = test: Cytotoxicity against human H460 cells after 72 hrs by MTT assay; assay type: functional, cell-based; conditions: NCI-H460, 72 h; summary of the method: as §1
[1] = biological target: DNA topoisomerase 2-alpha (Homo sapiens) (UniProt P11388); test: Inhibition of human topoisomerase 2-mediated DNA cleavage at 50 uM incubated for 45 mins followed by enzyme addition measured after 30 mins by agarose gel electrophoresis
DNA topoisomerase 2-alpha (Homo sapiens), sequence (P11388 whole entry): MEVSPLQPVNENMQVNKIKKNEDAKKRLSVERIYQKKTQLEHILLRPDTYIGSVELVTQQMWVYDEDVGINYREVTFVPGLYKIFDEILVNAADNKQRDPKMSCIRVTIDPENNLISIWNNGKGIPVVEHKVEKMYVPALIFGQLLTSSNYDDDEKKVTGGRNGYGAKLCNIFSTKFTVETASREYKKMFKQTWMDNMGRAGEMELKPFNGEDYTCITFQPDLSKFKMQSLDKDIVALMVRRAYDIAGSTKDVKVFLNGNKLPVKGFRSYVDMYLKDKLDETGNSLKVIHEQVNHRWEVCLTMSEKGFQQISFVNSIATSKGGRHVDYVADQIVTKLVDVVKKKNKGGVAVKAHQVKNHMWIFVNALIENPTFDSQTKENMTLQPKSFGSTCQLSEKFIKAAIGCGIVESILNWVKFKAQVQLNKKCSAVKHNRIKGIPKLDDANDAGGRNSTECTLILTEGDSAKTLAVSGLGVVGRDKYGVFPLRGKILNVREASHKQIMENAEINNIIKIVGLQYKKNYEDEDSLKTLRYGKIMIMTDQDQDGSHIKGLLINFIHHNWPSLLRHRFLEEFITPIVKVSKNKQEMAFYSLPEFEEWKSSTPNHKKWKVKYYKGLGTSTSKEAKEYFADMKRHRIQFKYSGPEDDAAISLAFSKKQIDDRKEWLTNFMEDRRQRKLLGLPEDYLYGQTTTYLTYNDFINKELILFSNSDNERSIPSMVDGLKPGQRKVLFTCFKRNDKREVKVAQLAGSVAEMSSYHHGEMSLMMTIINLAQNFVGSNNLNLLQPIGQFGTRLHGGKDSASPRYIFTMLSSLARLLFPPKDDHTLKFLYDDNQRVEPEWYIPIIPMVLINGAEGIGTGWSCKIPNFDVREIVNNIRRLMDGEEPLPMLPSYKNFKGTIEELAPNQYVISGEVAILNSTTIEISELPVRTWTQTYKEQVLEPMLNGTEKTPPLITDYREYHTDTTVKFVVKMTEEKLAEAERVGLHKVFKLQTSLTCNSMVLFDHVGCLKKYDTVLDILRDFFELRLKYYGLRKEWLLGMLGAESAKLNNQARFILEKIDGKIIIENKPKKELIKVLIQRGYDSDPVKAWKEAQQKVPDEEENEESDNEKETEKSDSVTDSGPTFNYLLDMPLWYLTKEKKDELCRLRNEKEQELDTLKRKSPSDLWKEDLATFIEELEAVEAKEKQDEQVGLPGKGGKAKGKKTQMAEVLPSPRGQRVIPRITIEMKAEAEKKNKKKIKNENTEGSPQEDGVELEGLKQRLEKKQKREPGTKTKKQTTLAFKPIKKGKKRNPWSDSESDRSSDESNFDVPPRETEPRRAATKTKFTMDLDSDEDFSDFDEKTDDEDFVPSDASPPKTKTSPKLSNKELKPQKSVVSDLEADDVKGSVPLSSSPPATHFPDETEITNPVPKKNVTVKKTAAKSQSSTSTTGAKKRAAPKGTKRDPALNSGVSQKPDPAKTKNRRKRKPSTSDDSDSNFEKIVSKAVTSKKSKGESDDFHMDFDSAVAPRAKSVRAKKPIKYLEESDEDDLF
Summary of the method: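 Compounds (50 μM) incubated with 350 ng supercoiled pUC19 before topoisomerase II addition; gel quantified for percentage poisoning normalized to etoposide at the same concentration.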

How did the IC50 (MOLT-4) turn out when `Cn1c(=O)c2sc3sccc3c2c2cc(C3=NCCN3)ccc21` was run?
Its IC50 is 2 µM.

What about the IC50 (HCT-116) of the same molecule?
The IC50 was 1 µM.

And the IC50 (SW-620)?
Its IC50 is 0.3 µM.

And the IC50 (MCF7)?
The IC50 was 2 µM.

What about the IC50 (NCI-H460) of the same molecule?
Its IC50 is 1 µM.

For `CN(C)CCCNC(=O)c1ccc2[nH]c(=O)c3sc4cc(Br)ccc4c3c2c1`, which IC50 (MOLT-4) is on record?
The IC50 was 1 µM.

What about the IC50 (HCT-116) of the same molecule?
Its IC50 is 0.4 µM.

What about the IC50 (SW-620) of the same molecule?
The IC50 was 0.4 µM.

And the IC50 (MCF7)?
The IC50 was 2 µM.

And the IC50 (NCI-H460)?
The IC50 was 2 µM.

Which IC50 (MOLT-4) does the source give for `CN(C)CCCNC(=O)c1ccc(NC(=O)c2sc3cc([N+](=O)[O-])ccc3c2Cl)cc1` here?
Its IC50 is 2 µM.

And the IC50 (HCT-116)?
The IC50 was 2 µM.

What about the IC50 (SW-620) of the same molecule?
The IC50 was 1 µM.

And the IC50 (MCF7)?
Its IC50 is 2 µM.

What about the IC50 (NCI-H460) of the same molecule?
The IC50 was 2 µM.

Which results are given for `Cn1c(=O)c2sc3sccc3c2c2cc(C#N)ccc21`?
IC50 (MOLT-4): 4.8 µM; IC50 (HCT-116): > 10 µM; IC50 (SW-620): > 10 µM; IC50 (MCF7): > 10 µM; IC50 (NCI-H460): > 10 µM

Which results are given for `Cn1c(=O)c2sc3ccccc3c2c2cc(C#N)ccc21`?
IC50 (MOLT-4): 8.7 µM; IC50 (HCT-116): > 10 µM; IC50 (SW-620): > 10 µM; IC50 (MCF7): > 10 µM; IC50 (NCI-H460): > 10 µM

For `CN(C)CCCNC(=O)c1ccc2[nH]c(=O)c3sc4ccccc4c3c2c1`, which IC50 (MOLT-4) is on record?
Its IC50 is 1 µM.

And the IC50 (HCT-116)?
The IC50 was 1 µM.

And the IC50 (SW-620)?
The IC50 was 1 µM.

What about the IC50 (MCF7) of the same molecule?
Its IC50 is 2 µM.

What about the IC50 (NCI-H460) of the same molecule?
Its IC50 is 2 µM.

`CCOC(=O)c1ccc2c(c1)sc1c(=O)[nH]c3ccc(C(=O)NCCCN(C)C)cc3c12` was tested. Which IC50 (MOLT-4) did it give?
Its IC50 is 1 µM.

And the IC50 (HCT-116)?
Its IC50 is 2 µM.

And the IC50 (SW-620)?
Its IC50 is 1 µM.

And the IC50 (MCF7)?
Its IC50 is 3 µM.

What about the IC50 (NCI-H460) of the same molecule?
The IC50 was 3 µM.

With `CN(C)CCCNC(=O)c1ccc(NC(=O)c2sc3cc(Br)ccc3c2Cl)cc1` as the molecule, how does the IC50 (MOLT-4) read?
The IC50 was 2 µM.

And the IC50 (HCT-116)?
The IC50 was 2 µM.

And the IC50 (SW-620)?
Its IC50 is 2 µM.

What about the IC50 (MCF7) of the same molecule?
The IC50 was 2 µM.

And the IC50 (NCI-H460)?
Its IC50 is 2 µM.

Which IC50 (MOLT-4) does the source give for `Cc1ccc2c(Cl)c(C(=O)Nc3ccc(C(=O)NCCCN(C)C)cc3)sc2c1` here?
Its IC50 is 2 µM.

What about the IC50 (HCT-116) of the same molecule?
The IC50 was 3 µM.

What about the IC50 (SW-620) of the same molecule?
Its IC50 is 2 µM.

And the IC50 (MCF7)?
The IC50 was 3 µM.

What about the IC50 (NCI-H460) of the same molecule?
Its IC50 is 2 µM.

How did the IC50 (MOLT-4) turn out when `Cn1c(=O)c2sc3cc(C#N)ccc3c2c2ccccc21` was run?
Its IC50 is ≥ 10 µM.

What about the IC50 (HCT-116) of the same molecule?
Its IC50 is > 10 µM.

And the IC50 (SW-620)?
Its IC50 is > 10 µM.

What about the IC50 (MCF7) of the same molecule?
The IC50 was > 10 µM.

What about the IC50 (NCI-H460) of the same molecule?
The IC50 was > 10 µM.

How did the inhibition [1] turn out when `COc1cc([C@@H]2c3cc4c(cc3[C@@H](O[C@@H]3O[C@@H]5CO[C@@H](C)O[C@H]5[C@H](O)[C@H]3O)[C@H]3COC(=O)[C@H]23)OCO4)cc(OC)c1O` was run?
Its inhibition is “Active”.

`CCOC(=O)c1ccc2c(Cl)c(C(=O)Nc3ccc(C(=O)NCCCN(C)C)cc3)sc2c1` was tested. Which IC50 (MOLT-4) did it give?
The IC50 was 2 µM.

What about the IC50 (HCT-116) of the same molecule?
The IC50 was 3 µM.

What about the IC50 (SW-620) of the same molecule?
Its IC50 is 2 µM.

What about the IC50 (MCF7) of the same molecule?
Its IC50 is 5 µM.

What about the IC50 (NCI-H460) of the same molecule?
The IC50 was 2 µM.

How did the IC50 (MOLT-4) turn out when `CN(C)CCCNC(=O)c1ccc2[nH]c(=O)c3sc4cc([N+](=O)[O-])ccc4c3c2c1` was run?
Its IC50 is 2 µM.

And the IC50 (HCT-116)?
The IC50 was 2 µM.

And the IC50 (SW-620)?
The IC50 was 2 µM.

And the IC50 (MCF7)?
The IC50 was 3 µM.

And the IC50 (NCI-H460)?
The IC50 was 23 µM.

`Cc1ccc2c(c1)sc1c(=O)[nH]c3ccc(C(=O)NCCCN(C)C)cc3c12` was tested. Which IC50 (MOLT-4) did it give?
Its IC50 is 1 µM.

What about the IC50 (HCT-116) of the same molecule?
Its IC50 is 1 µM.

And the IC50 (SW-620)?
The IC50 was 0.4 µM.

What about the IC50 (MCF7) of the same molecule?
The IC50 was 2 µM.

And the IC50 (NCI-H460)?
Its IC50 is 2 µM.

With `CN(C)CCCNC(=O)c1ccc(NC(=O)c2sc3ccccc3c2Cl)cc1` as the molecule, how does the IC50 (HCT-116) read?
Its IC50 is 7 µM.

And the IC50 (MCF7)?
The IC50 was 7 µM.

And the IC50 (NCI-H460)?
Its IC50 is 3 µM.
